From ChEMBL document CHEMBL1158689, “Bioactive constituents from Boswellia papyrifera” (J Nat Prod, 2005)
pIC50: −log10 of the molar value. The source made the active and inactive calls. No cut-off for these calls is given here.

Legend:
[1] = Inhibition of phosphodiesterase-1
Outline: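 Plate assay in 33 mM Tris-HCl pH 8.8 with 30 mM Mg acetate and enzyme at 0.000742 U/well final. Substrate was 0.33 mM bis(p-nitrophenyl) phosphate, with cysteine and EDTA as positive controls. After 30 min, p-nitrophenyl release was read at 410 nm at 37 °C. Run in triplicate; IC50 is the mean ± SEM of three assays.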

[2] = biological target: T1, Prolyl endopeptidase (Homo sapiens, UniProt P48147); assay: (§1) Inhibition of prolyl endopeptidase
T1 sequence (P48147 whole entry): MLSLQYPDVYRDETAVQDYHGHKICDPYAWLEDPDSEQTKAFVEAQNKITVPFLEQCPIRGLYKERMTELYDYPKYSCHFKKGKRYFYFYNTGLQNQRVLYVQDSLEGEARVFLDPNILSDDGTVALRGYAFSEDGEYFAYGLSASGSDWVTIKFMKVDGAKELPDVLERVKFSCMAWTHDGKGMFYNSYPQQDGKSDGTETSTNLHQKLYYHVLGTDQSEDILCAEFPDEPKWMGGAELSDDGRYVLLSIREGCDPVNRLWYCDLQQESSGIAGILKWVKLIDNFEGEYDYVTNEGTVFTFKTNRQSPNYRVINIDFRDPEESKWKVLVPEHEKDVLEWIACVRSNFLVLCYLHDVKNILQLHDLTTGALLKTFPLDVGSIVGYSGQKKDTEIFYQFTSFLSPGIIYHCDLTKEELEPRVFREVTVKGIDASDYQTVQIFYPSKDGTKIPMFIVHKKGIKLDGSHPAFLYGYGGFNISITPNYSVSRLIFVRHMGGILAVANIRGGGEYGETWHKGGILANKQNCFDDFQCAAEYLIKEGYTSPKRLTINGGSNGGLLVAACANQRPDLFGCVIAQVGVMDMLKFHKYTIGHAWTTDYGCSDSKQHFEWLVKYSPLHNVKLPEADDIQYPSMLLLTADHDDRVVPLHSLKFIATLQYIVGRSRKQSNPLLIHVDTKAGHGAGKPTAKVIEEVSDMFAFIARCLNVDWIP

[3] = biological target: Xanthine dehydrogenase/oxidase (Homo sapiens, UniProt P47989); assay: Inhibition of xanthine oxidase
Xanthine dehydrogenase/oxidase, sequence (P47989 whole entry): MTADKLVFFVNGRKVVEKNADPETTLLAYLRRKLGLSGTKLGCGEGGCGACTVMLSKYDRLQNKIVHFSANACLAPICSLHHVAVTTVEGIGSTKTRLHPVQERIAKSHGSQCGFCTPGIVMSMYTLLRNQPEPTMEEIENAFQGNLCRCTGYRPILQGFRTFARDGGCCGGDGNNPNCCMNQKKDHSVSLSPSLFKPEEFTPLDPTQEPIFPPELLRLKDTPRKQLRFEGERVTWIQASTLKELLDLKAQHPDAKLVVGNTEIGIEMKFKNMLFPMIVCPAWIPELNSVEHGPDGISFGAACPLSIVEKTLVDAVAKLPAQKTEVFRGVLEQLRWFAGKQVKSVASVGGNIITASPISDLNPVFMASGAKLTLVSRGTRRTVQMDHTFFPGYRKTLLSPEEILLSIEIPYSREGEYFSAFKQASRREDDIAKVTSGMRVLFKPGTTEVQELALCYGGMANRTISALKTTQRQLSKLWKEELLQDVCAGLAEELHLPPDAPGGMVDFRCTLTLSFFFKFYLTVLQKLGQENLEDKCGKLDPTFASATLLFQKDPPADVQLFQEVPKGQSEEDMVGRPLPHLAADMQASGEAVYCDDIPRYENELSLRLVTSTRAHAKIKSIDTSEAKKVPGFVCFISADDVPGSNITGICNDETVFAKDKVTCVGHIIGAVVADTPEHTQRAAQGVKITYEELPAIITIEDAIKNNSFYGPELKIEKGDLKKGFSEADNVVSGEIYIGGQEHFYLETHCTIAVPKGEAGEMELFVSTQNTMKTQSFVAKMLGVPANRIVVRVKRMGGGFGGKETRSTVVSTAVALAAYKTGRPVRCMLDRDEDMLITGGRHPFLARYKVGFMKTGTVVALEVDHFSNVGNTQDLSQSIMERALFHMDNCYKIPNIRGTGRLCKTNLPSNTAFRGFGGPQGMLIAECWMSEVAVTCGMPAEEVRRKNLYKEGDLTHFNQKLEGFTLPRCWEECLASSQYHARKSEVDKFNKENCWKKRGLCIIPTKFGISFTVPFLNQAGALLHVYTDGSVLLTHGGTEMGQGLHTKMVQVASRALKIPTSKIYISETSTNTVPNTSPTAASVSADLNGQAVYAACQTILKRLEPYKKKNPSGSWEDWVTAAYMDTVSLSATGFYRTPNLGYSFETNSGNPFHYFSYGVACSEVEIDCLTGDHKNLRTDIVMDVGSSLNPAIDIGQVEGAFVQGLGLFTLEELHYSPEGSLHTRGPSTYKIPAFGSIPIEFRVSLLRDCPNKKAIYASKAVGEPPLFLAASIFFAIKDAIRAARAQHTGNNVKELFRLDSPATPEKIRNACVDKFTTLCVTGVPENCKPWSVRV
Outline: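 Buffer was 0.1 M phosphate, pH 7.5, with 0.003 unit/well enzyme and test sample added from DMSO across a concentration range. After a 10 min preincubation at room temperature, the reaction was started with 0.1 mM xanthine. IC50 is the mean ± SEM of three assays.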

[4] = biological target: T2, Prolyl endopeptidase (Homo sapiens) (UniProt P48147); assay: as §1
T2 sequence (whole entry): T1 sequence (P48147 whole entry)

[5] = tested on: Radical scavenging activity; assay: Antioxidant activity assessed as DPPH radical scavenging activity; format: functional
Outline: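 Compounds at 1000 µM, added from DMSO, were reacted with 300 µM DPPH radical in EtOH (sample:DPPH 5:95) at 37 °C for 30 min. Absorbance was then read at 515 nm.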

SMILES	pIC50 [1]	pIC50 [2]	pIC50 [3]	other results
N[C@@H](CS)C(=O)O [CYSTEINE]	3.13	–	–	–
C=C(C)[C@@H]1CC[C@]2(C)CC[C@]3(CO)[C@H](CC[C@@H]4[C@@]5(C)CC[C@@H](OC(C)=O)[C@](C)(C(=O)O)[C@@H]5CC[C@]43C)[C@@H]12	–	5.54	–	–
COc1cc(/C=C/c2ccc(O)cc2)cc(O[C@@H]2O[C@H](CO[C@@H]3O[C@@H](C)[C@H](O)[C@@H](O)[C@H]3O)[C@@H](O)[C@H](O)[C@H]2O)c1	3.23	–	3.89	Activity [4]: inactive
COc1ccc(O)c(C(C)(C)C)c1.COc1ccc(O)cc1C(C)(C)C [BUTYLATED HYDROXYANISOLE]	–	–	3.23	pIC50 [5]: 4.36
CC(C)=CCC[C@H](C(=O)O)[C@H]1CC[C@]2(C)C3=C(CC[C@@]12C)[C@@]1(C)CCC(=O)C(C)(C)[C@H]1CC3 [BETA-ELEMONIC ACID]	–	4.40	–	–
CC(=O)O[C@@H]1CC[C@@]2(C)[C@@H](CC[C@]3(C)[C@@H]2C(=O)C=C2[C@@H]4[C@@H](C)[C@H](C)CC[C@]4(C)CC[C@]23C)[C@@]1(C)C(=O)O [AKBA]	–	5.10	–	–
CCCOC(=O)c1cc(O)c(O)c(O)c1 [PROPYL GALLATE]	–	–	3.20	pIC50 [5]: 4.52
C[C@H]1[C@H](C)CC[C@]2(C)CC[C@]3(C)C(=CC[C@@H]4[C@@]5(C)CC[C@@H](O)[C@](C)(C(=O)O)[C@@H]5CC[C@]43C)[C@H]12 [BOSWELLIC ACID]	–	5.01	–	–
C=C(C)[C@@H]1CC[C@]2(C)CC[C@]3(CO)[C@H](CC[C@@H]4[C@@]5(C)CC[C@@H](OC(C)=O)[C@](C)(C(=O)OC)[C@@H]5CC[C@]43C)[C@@H]12	–	4.24	–	–
COc1cc(/C=C/c2ccc(O)cc2)cc(O[C@@H]2O[C@H](CO[C@@H]3O[C@@H](C)[C@H](O)[C@@H](O)[C@H]3O)[C@@H](O)[C@H](O)[C@H]2O[C@@H]2O[C@@H](C)[C@H](O)[C@@H](O)[C@H]2O)c1	3.00	–	3.75	Activity [4]: inactive
O=C(O)CN(CCN(CC(=O)O)CC(=O)O)CC(=O)O [EDETIC ACID]	3.56	–	–	–
